Measured values reported in ChEMBL document CHEMBL4219101, “Discovery of 18β-glycyrrhetinic acid conjugated aminobenzothiazole derivatives as Hsp90-Cdc37 interaction disruptors that inhibit cell migration and reverse drug resistance” (Bioorg Med Chem, 2018).
Calls of active or inactive are those of the source. The rule behind the calls is not given here.

Assays:
[1] = Antiproliferative activity against human NCI-460 cells after 48 hrs by MTT assay; format: functional, cell-based; conditions: NCI-460, 48 h
Summary of the method: (§1)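 Cells in log phase seeded at about 1.0 × 10^5 cells/mL in 96-well plates, left 12 h at 37 °C, 5% CO2. Compounds dissolved in DMSO, added at 2.5, 5, 10, 20 and 50 µM, 48 h exposure. Absorbance read at 570/630 nm dual wavelength. Survival expressed relative to negative control. IC50 by Bliss method (n = 5), tests done in triplicate.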

[2] = Inhibition of HSP90/Cdc37 interaction in human doxorubicin-resistant NCI-H460 cells assessed as reduction in cell proliferation after 48 hrs by MTT assay; conditions: NCI-H460, 48 h; summary of the method: as §1
Homo sapiens = species: Homo sapiens; test: Inhibition of HSP90/Cdc37 interaction assessed as reversal of drug resistance by measuring ratio of IC50 for human doxorubicin-resistant NCI-H460 cells to IC50 for human NCI-H460 cells
Summary of the method: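 Resistance factor is the ratio of IC50 in NCI-H460/DOX cells to IC50 in parental NCI-H460 cells. […] Values are mean ± SD of five separate experiments. Doxorubicin serves as the positive control.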

[3] = Inhibition of His-tagged full-length Hsp90 (unknown origin)/GST-tagged Cdc37M (unknown origin) interaction after 1 hr by HTRF assay; parameters: species or system Homo sapiens
Summary of the method: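 TR-FRET in PBS containing 400 mM KF, pH 7.3. His-tagged full-length Hsp90 and GST-Cdc37M, each 250 nM final, incubated with compound for 1 h at 37 °C. Anti-GST-Cryptate and anti-6His-XL665 then added for a further 0.5 h at 37 °C. Excitation 320 nm, emission 665/620 nm, reported as ratio ×10,000. Negative and blank controls run in each assay.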

A549 [4] = test: Antiproliferative activity against human A549 cells after 48 hrs by MTT assay; format: functional, cell-based; conditions: A549, 48 h; summary of the method: as §1
MCF7 = test: Antiproliferative activity against human MCF7 cells after 48 hrs by MTT assay; format: functional, cell-based; conditions: MCF7, 48 h; summary of the method: as §1
HepG2 = test: Antiproliferative activity against human HepG2 cells after 48 hrs by MTT assay; format: functional, cell-based; conditions: HepG2, 48 h; summary of the method: as §1
HCT-116 = test: Antiproliferative activity against human HCT116 cells after 48 hrs by MTT assay; format: functional, cell-based; conditions: HCT-116, 48 h; summary of the method: as §1
A549 [5] = test: Inhibition of Hsp90/Cdc37 interaction in human A549 cells assessed as downregulation of Cdc37 in immunoprecipitated HSP90 complex at 10 uM after 24 hrs by Western blot analysis; format: cell-based
Summary of the method: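 A549 cells exposed to 5 and 10 µM for 24 h, geldanamycin 10 µM as comparator. Lysis in 20 mM Tris-HCl pH 7.4, 25 mM NaCl, 2 mM DTT, 20 mM Na2MoO4, 0.1% NP-40 and protease inhibitors. 500 µg protein immunoprecipitated overnight at 4 °C with anti-Hsp90 antibody, captured on protein G agarose, washed five times and boiled. Cdc37 and Hsp90 detected by Western blot, with input also blotted.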

SMILES | IC50 [1] | IC50 [2] | Ratio IC50 (Homo sapiens) | IC50 [3] | IC50 (A549 [4]) | IC50 (MCF7) | IC50 (HepG2) | IC50 (HCT-116) | inhibition (A549 [5])
COc1cccc2c1C(=O)c1c(O)c3c(c(O)c1C2=O)C[C@@](O)(C(=O)CO)C[C@@H]3O[C@H]1C[C@H](N)[C@H](O)[C@H](C)O1 [DOXORUBICIN] | 5.18 µM | 38 µM | 7.33 | – | – | – | – | – | –
CCOC(=O)[C@@]1(C)CC[C@]2(C)CC[C@]3(C)C(=CC(=O)[C@@H]4[C@@]5(C)CC[C@H](OC(=O)CCC(=O)Nc6nc7c(F)cccc7s6)C(C)(C)[C@@H]5CC[C@]43C)[C@@H]2C1 | 12.5 µM | 15.4 µM | 1.23 | 1.05 µM | 9.07 µM | 10.9 µM | 12.5 µM | 10.1 µM | –
CC1(C)[C@@H](O)CC[C@]2(C)[C@H]3C(=O)C=C4[C@@H]5C[C@@](C)(C(=O)Nc6nc7c(Br)cccc7s6)CC[C@]5(C)CC[C@@]4(C)[C@]3(C)CC[C@@H]12 | – | – | – | > 100 µM | > 100 µM | > 100 µM | > 100 µM | > 100 µM | –
CCOC(=O)[C@@]1(C)CC[C@]2(C)CC[C@]3(C)C(=CC(=O)[C@@H]4[C@@]5(C)CC[C@H](OC(=O)CCC(=O)Nc6nc7ccc(Cl)cc7s6)C(C)(C)[C@@H]5CC[C@]43C)[C@@H]2C1 | 10.6 µM | 12 µM | 1.13 | 0.83 µM | 6.09 µM | 8.66 µM | 12.4 µM | 11 µM | –
CC(=O)O[C@H]1CC[C@]2(C)[C@H]3C(=O)C=C4[C@@H]5C[C@@](C)(C(=O)Nc6nc7ccccc7s6)CC[C@]5(C)CC[C@@]4(C)[C@]3(C)CC[C@H]2C1(C)C | – | – | – | > 100 µM | > 100 µM | > 100 µM | > 100 µM | > 100 µM | –
CC(=O)O[C@H]1CC[C@]2(C)[C@H]3C(=O)C=C4[C@@H]5C[C@@](C)(C(=O)Nc6nc7ccc(Br)cc7s6)CC[C@]5(C)CC[C@@]4(C)[C@]3(C)CC[C@H]2C1(C)C | – | – | – | 81.9 µM | 69.7 µM | 78.1 µM | 86 µM | 76.8 µM | –
CCOC(=O)[C@@]1(C)CC[C@]2(C)CC[C@]3(C)C(=CC(=O)[C@@H]4[C@@]5(C)CC[C@H](OC(=O)CCC(=O)Nc6nc7ccc(OC)cc7s6)C(C)(C)[C@@H]5CC[C@]43C)[C@@H]2C1 | – | – | – | 8.24 µM | 15.5 µM | 18.5 µM | 20.4 µM | 21.3 µM | –
CCOC(=O)[C@@]1(C)CC[C@]2(C)CC[C@]3(C)C(=CC(=O)[C@@H]4[C@@]5(C)CC[C@H](OC(=O)CCC(=O)Nc6nc7ccc(Br)cc7s6)C(C)(C)[C@@H]5CC[C@]43C)[C@@H]2C1 | – | – | – | 5.07 µM | 14.2 µM | 16.1 µM | 19 µM | 15.9 µM | –
Cc1cccc2sc(NC(=O)[C@@]3(C)CC[C@]4(C)CC[C@]5(C)C(=CC(=O)[C@@H]6[C@@]7(C)CC[C@H](O)C(C)(C)[C@@H]7CC[C@]65C)[C@@H]4C3)nc12 | – | – | – | > 100 µM | > 100 µM | > 100 µM | > 100 µM | > 100 µM | –
COc1cccc2sc(NC(=O)[C@@]3(C)CC[C@]4(C)CC[C@]5(C)C(=CC(=O)[C@@H]6[C@@]7(C)CC[C@H](OC(C)=O)C(C)(C)[C@@H]7CC[C@]65C)[C@@H]4C3)nc12 | – | – | – | > 100 µM | > 100 µM | > 100 µM | > 100 µM | > 100 µM | –
CCOC(=O)[C@@]1(C)CC[C@]2(C)CC[C@]3(C)C(=CC(=O)[C@@H]4[C@@]5(C)CC[C@H](OC(=O)CCC(=O)Nc6nc7ccccc7s6)C(C)(C)[C@@H]5CC[C@]43C)[C@@H]2C1 | 16.4 µM | 19.2 µM | 1.17 | 9.09 µM | 18.8 µM | 20.5 µM | 25.8 µM | 22.3 µM | –
CC(=O)O[C@H]1CC[C@]2(C)[C@H]3C(=O)C=C4[C@@H]5C[C@@](C)(C(=O)Nc6nc7c(Br)cccc7s6)CC[C@]5(C)CC[C@@]4(C)[C@]3(C)CC[C@H]2C1(C)C | – | – | – | > 100 µM | > 100 µM | > 100 µM | > 100 µM | > 100 µM | –
CC(=O)O[C@H]1CC[C@]2(C)[C@H]3C(=O)C=C4[C@@H]5C[C@@](C)(C(=O)Nc6nc7ccc(C)cc7s6)CC[C@]5(C)CC[C@@]4(C)[C@]3(C)CC[C@H]2C1(C)C | – | – | – | > 100 µM | > 100 µM | > 100 µM | > 100 µM | > 100 µM | –
COC1=C2C[C@@H](C)C[C@H](OC)[C@H](O)[C@@H](C)/C=C(\C)[C@H](OC(N)=O)[C@@H](OC)/C=C\C=C(/C)C(=O)NC(=CC1=O)C2=O | – | – | – | – | – | – | – | – | inactive
CC1(C)[C@@H](O)CC[C@]2(C)[C@H]3C(=O)C=C4[C@@H]5C[C@@](C)(C(=O)Nc6nc7c(Cl)cccc7s6)CC[C@]5(C)CC[C@@]4(C)[C@]3(C)CC[C@@H]12 | – | – | – | 65.6 µM | 75.4 µM | 71.2 µM | 69.6 µM | > 100 µM | –
CC1(C)[C@@H](O)CC[C@]2(C)[C@H]3C(=O)C=C4[C@@H]5C[C@@](C)(C(=O)O)CC[C@]5(C)CC[C@@]4(C)[C@]3(C)CC[C@@H]12 [ENOXOLONE] | – | – | – | 78.4 µM | 84.2 µM | 74.8 µM | 94.5 µM | 91.2 µM | –
COc1ccc2nc(NC(=O)[C@@]3(C)CC[C@]4(C)CC[C@]5(C)C(=CC(=O)[C@@H]6[C@@]7(C)CC[C@H](O)C(C)(C)[C@@H]7CC[C@]65C)[C@@H]4C3)sc2c1 | – | – | – | 62.4 µM | 51.1 µM | 52.7 µM | 60.1 µM | 54.2 µM | –
CC(=O)O[C@H]1CC[C@]2(C)[C@H]3C(=O)C=C4[C@@H]5C[C@@](C)(C(=O)Nc6nc7c(F)cccc7s6)CC[C@]5(C)CC[C@@]4(C)[C@]3(C)CC[C@H]2C1(C)C | – | – | – | > 100 µM | > 100 µM | > 100 µM | > 100 µM | > 100 µM | –
CCOC(=O)[C@@]1(C)CC[C@]2(C)CC[C@]3(C)C(=CC(=O)[C@@H]4[C@@]5(C)CC[C@H](OC(=O)CCC(=O)Nc6nc7c(OC)cccc7s6)C(C)(C)[C@@H]5CC[C@]43C)[C@@H]2C1 | – | – | – | 10.4 µM | 16.4 µM | 20.1 µM | 21.9 µM | 23.1 µM | –
CC(=O)O[C@H]1CC[C@]2(C)[C@H]3C(=O)C=C4[C@@H]5C[C@@](C)(C(=O)Nc6nc7ccc(F)cc7s6)CC[C@]5(C)CC[C@@]4(C)[C@]3(C)CC[C@H]2C1(C)C | – | – | – | 54.3 µM | 85.5 µM | 71.2 µM | 65.6 µM | > 100 µM | –
Cc1ccc2nc(NC(=O)[C@@]3(C)CC[C@]4(C)CC[C@]5(C)C(=CC(=O)[C@@H]6[C@@]7(C)CC[C@H](O)C(C)(C)[C@@H]7CC[C@]65C)[C@@H]4C3)sc2c1 | – | – | – | 83.2 µM | 22.4 µM | 23.2 µM | 27.6 µM | 18.7 µM | –
COc1cccc2sc(NC(=O)[C@@]3(C)CC[C@]4(C)CC[C@]5(C)C(=CC(=O)[C@@H]6[C@@]7(C)CC[C@H](O)C(C)(C)[C@@H]7CC[C@]65C)[C@@H]4C3)nc12 | – | – | – | > 100 µM | 76 µM | 74.5 µM | 86.3 µM | 74.7 µM | –
CCOC(=O)[C@@]1(C)CC[C@]2(C)CC[C@]3(C)C(=CC(=O)[C@@H]4[C@@]5(C)CC[C@H](OC(=O)CCC(=O)Nc6nc7c(Cl)cccc7s6)C(C)(C)[C@@H]5CC[C@]43C)[C@@H]2C1 | 14 µM | 18.1 µM | 1.29 | 1.67 µM | 13.6 µM | 15 µM | 17 µM | 15.4 µM | –
COc1ccc2nc(NC(=O)[C@@]3(C)CC[C@]4(C)CC[C@]5(C)C(=CC(=O)[C@@H]6[C@@]7(C)CC[C@H](OC(C)=O)C(C)(C)[C@@H]7CC[C@]65C)[C@@H]4C3)sc2c1 | – | – | – | 90.1 µM | 75.5 µM | 81.2 µM | 85.6 µM | > 100 µM | –
